The values that follow come from ChEMBL document CHEMBL3244048, “Synthesis and biological activity of potential antimetabolites of L-fucose” (1979).

The source made the active and inactive calls. The rule behind the calls is not given here.

In assay [1] the test system is P388. Briefly: Cytotoxicity against mouse P388 cells assessed as growth inhibition at 1x10'-3 M after 72 hrs by Coulter counting analysis relative to control. Type of assay: functional. The settings on record: P388, 72 h, read-out: GI. An outline of the steps: (§1)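 P388 leukemia cells seeded at 1.1 × 10^4 cells/mL in Fischer's medium with 10% horse serum. Compound dissolved in 0.9% NaCl, with or without 3% Me2SO, at ten times final concentration, filter-sterilized, and added at one-tenth volume. Incubation at 37 °C under 5% CO2; cell numbers counted in triplicate by electronic particle counter after 72 h.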

Assay [2] concerns P388. The assay can be described thus: Cytotoxicity against mouse P388 cells assessed as growth inhibition at 5x10'-4 M after 72 hrs by Coulter counting analysis relative to control. Type of assay: functional. The settings on record: P388, 72 h, read-out: GI. The procedure, abridged:
as §1

Assay [3] has as its system P388. The assay can be described thus: Displacement of L-[3H]-fucose from glycoprotein in mouse P388 cells at 10^-4 to 10^-3 M incubated for 2 hrs prior to radioligand addition measured after 30 mins by scintillation spectrometric analysis. In kind it is cell-based. An outline of the steps: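 P388 cells grown to midlog phase (4 × 10^5 cells/mL) in Fischer's medium plus 10% horse serum, then resuspended in fresh medium at 5 × 10^6 cells/mL. Preincubated 2 h at 37 °C with shaking with compound at 10^-4 or 10^-3 M. L-[3H]fucose and [14C]glucosamine (nonspecific control) then added for 30 min. Stopped with cold 10% TCA; pellets washed, lipid-extracted, hydrolyzed in 0.5 N NaOH at 85 °C; scintillation counting.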

The subject of assay [4] is P388. Briefly: Cytotoxicity against mouse P388 cells assessed as growth inhibition at 1x10'-4 M after 72 hrs by Coulter counting analysis relative to control. In kind it is functional. Conditions: P388, 72 h, read-out: GI. An outline of the steps: as §1
The test system of assay [5] is P388. The assay can be described thus: Cytotoxicity against mouse P388 cells assessed as growth inhibition at 1x10'-5 M after 72 hrs by Coulter counting analysis relative to control. Type of assay: functional. Conditions: P388, 72 h, read-out: GI. An outline of the steps: as §1
In assay [6] the test system is P388. Briefly: Cytotoxicity against mouse P388 cells assessed as growth inhibition at 2.5x10'-4 M after 72 hrs by Coulter counting analysis relative to control. Type of assay: functional. The settings on record: P388, 72 h, read-out: GI. The procedure, abridged:
as §1

With `OC1O[C@@H](CI)[C@@H](O)[C@@H](O)[C@@H]1O` (stereo not given in full), the inhibition of growth at 1000 µM in the assay with P388 [1] stood at 91%. Besides, in the assay with P388 [2], the inhibition of growth at 500 µM worked out at 71%. Besides, the inhibition entry with P388 [3] is “inactive”. In the assay with P388 [4], the inhibition of growth at 100 µM worked out at 44%.

With `CC(=O)NC[C@@H]1OC(O)[C@@H](O)[C@H](O)[C@@H]1O` (stereo not given in full), the inhibition of growth at 1000 µM in the assay on P388 [1] was 16%. For the same compound, the inhibition of growth at 10 µM with P388 [5] stood at 15%. In the assay on P388 [3], the inhibition result is “inactive”. In the assay with P388 [4], the inhibition of growth at 100 µM was 9%.

As for `CC(=O)O[C@@H]1O[C@@H](C(F)F)[C@@H](OC(C)=O)[C@@H](OC(C)=O)[C@@H]1OC(C)=O`, the inhibition of growth at 250 µM in the assay on P388 [6] stood at 89%.

As to `OC1O[C@@H](CCl)[C@@H](O)[C@@H](O)[C@@H]1O` (stereo not given in full), the inhibition of growth at 1000 µM in the assay on P388 [1] was 15%. Further, the inhibition of growth at 10 µM in the assay on P388 [5] is 10%. For the same compound, the inhibition result with P388 [3] is “inactive”. The inhibition of growth at 100 µM in the assay with P388 [4] was 10%.

As for `OC1O[C@@H](CF)[C@@H](O)[C@@H](O)[C@@H]1O` (stereo not given in full), the inhibition of growth at 1000 µM with P388 [1] was found to be 8%. For the same compound, the inhibition of growth at 10 µM with P388 [5] worked out at 3%. In addition, the inhibition result in the assay on P388 [3] is “inactive”. For the same compound, the inhibition of growth at 100 µM with P388 [4] is 10%.

Regarding `[N-]=[N+]=NC[C@@H]1OC(O)[C@@H](O)[C@H](O)[C@@H]1O` (stereo not given in full), the inhibition of growth at 1000 µM in the assay with P388 [1] is 20%. For the same compound, the inhibition of growth at 10 µM in the assay with P388 [5] was determined as 7%. Further, the inhibition entry with P388 [3] is “inactive”. Moreover, the inhibition of growth at 100 µM with P388 [4] is 12%.

Regarding `OC1O[C@@H](C(F)F)[C@@H](O)[C@@H](O)[C@@H]1O` (stereo not given in full), the inhibition of growth at 1000 µM in the assay with P388 [1] was 0%. For the same compound, the inhibition of growth at 500 µM in the assay on P388 [2] is 0%. In the assay on P388 [3], the inhibition result is “inactive”. The inhibition of growth at 100 µM in the assay with P388 [4] turned out to be 0%.

As to `CC[C@@H]1OC(O)[C@@H](O)[C@H](O)[C@@H]1O` (stereo not given in full), in the assay on P388 [1], the inhibition of growth at 1000 µM was 2%. The inhibition entry with P388 [3] is “inactive”.

`Cc1ccc(S(=O)(=O)OC[C@@H]2OC(O)[C@@H](O)[C@H](O)[C@@H]2O)cc1` (stereo not given in full): the inhibition of growth at 1000 µM with P388 [1] is 96%. For the same compound, in the assay on P388 [2], the inhibition of growth at 500 µM was determined as 94%. Moreover, the inhibition of growth at 10 µM with P388 [5] was determined as 14%. In addition, the inhibition entry in the assay with P388 [3] is “inactive”. In addition, the inhibition of growth at 100 µM in the assay on P388 [4] worked out at 25%.

Turning to `OC1O[C@@H](COCc2ccccc2)[C@@H](O)[C@@H](O)[C@@H]1O` (stereo not given in full), in the assay on P388 [1], the inhibition of growth at 1000 µM was determined as 26%. The inhibition of growth at 500 µM in the assay on P388 [2] turned out to be 21%. Further, the inhibition entry with P388 [3] was “inactive”. In addition, in the assay with P388 [4], the inhibition of growth at 100 µM was determined as 17%.

Take `OC1O[C@@H](CBr)[C@@H](O)[C@@H](O)[C@@H]1O` (stereo not given in full): in the assay with P388 [1], the inhibition of growth at 1000 µM is 97%. Further, the inhibition of growth at 500 µM in the assay with P388 [2] turned out to be 87%. In addition, the inhibition result in the assay with P388 [3] is “inactive”. The inhibition of growth at 100 µM in the assay on P388 [4] is 33%.

Consider `CCOC[C@@H]1OC(O)[C@@H](O)[C@H](O)[C@@H]1O` (stereo not given in full), for which, in the assay on P388 [1], the inhibition of growth at 1000 µM is 23%. In addition, the inhibition of growth at 500 µM with P388 [2] worked out at 31%. Besides, in the assay on P388 [3], the inhibition result is “inactive”. Moreover, the inhibition of growth at 100 µM with P388 [4] is 25%.

Take `O=S(=O)(OC[C@@H]1OC(O)[C@@H](O)[C@H](O)[C@@H]1O)c1ccccc1` (stereo not given in full): the inhibition of growth at 1000 µM in the assay on P388 [1] was 97%. For the same compound, in the assay on P388 [2], the inhibition of growth at 500 µM stood at 95%. In the assay on P388 [3], the inhibition entry is “inactive”. For the same compound, the inhibition of growth at 100 µM with P388 [4] is 52%.

As to `COC[C@@H]1OC(O)[C@@H](O)[C@H](O)[C@@H]1O` (stereo not given in full), the inhibition of growth at 1000 µM with P388 [1] turned out to be 73%. The inhibition of growth at 10 µM in the assay on P388 [5] worked out at 12%. Moreover, the inhibition entry in the assay with P388 [3] is “inactive”. Moreover, the inhibition of growth at 100 µM in the assay on P388 [4] was 16%.

With `CS(=O)(=O)OC[C@@H]1OC(O)[C@@H](O)[C@H](O)[C@@H]1O` (stereo not given in full), the inhibition of growth at 1000 µM with P388 [1] turned out to be 96%. In the assay on P388 [2], the inhibition of growth at 500 µM was found to be 86%. In addition, the inhibition entry with P388 [3] was “inactive”. Moreover, the inhibition of growth at 100 µM with P388 [4] came to 56%.

Regarding `O=C(NC[C@@H]1OC(O)[C@@H](O)[C@H](O)[C@@H]1O)C(F)(F)F` (stereo not given in full), the inhibition of growth at 1000 µM in the assay on P388 [1] stood at 36%. The inhibition of growth at 10 µM in the assay on P388 [5] was 7%. Moreover, in the assay on P388 [3], the inhibition entry was “inactive”. Besides, in the assay with P388 [4], the inhibition of growth at 100 µM is 14%.
